Measurements as given in paper PMC3983390 (Journal of medicinal chemistry, 2014).
Like-named read-outs stand apart in the source and are kept apart here.

Key:
[1] = DPPH radical scavenging assay; conditions: 20 to 250 μM drug, 200 μM DPPH, methanol, 30 °C, 25 min; Figure 2
Summary of the method: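 Test compound in methanol as 20–250 μM solutions (before mixing), combined 1:1 with 200 μM methanolic DPPH. Plate shaken at 30 °C for 25 min. Controls were methanol plus DPPH, with methanol alone as background and ascorbic acid as standard. Absorbance read at 517 nm. % scavenging = (A control − A sample)/A control × 100.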

reserpine-treated rats = assay: Reversal of reserpine-induced hypolocomotion in rats; type: in vivo, rat; conditions: for reversal of akinesia (locomotor activity) in reserpine-treated rats: i.p., in DI water, 18 h after reserpine 5 mg/kg s.c.
Summary of the method: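 Male Sprague–Dawley rats (220–225 g) anaesthetised with isoflurane and given reserpine 5.0 mg/kg s.c. (acetic acid diluted in 5.5% glucose) or saline 18 h beforehand. After 1 h chamber acclimatisation, test compound (in water) given i.p. at 5 μmol/kg; reference agonist given s.c. Horizontal activity counted from infrared beam breaks for 6 h in 30-min bins. n = 4; mean ± SEM; one-way ANOVA with Dunnett vs saline controls.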

6-OHDA lesioned rats = assay: In vivo rotational experiment with 6-OHDA unilaterally lesioned rats; design: species or system rat; conditions: for rotational activity in 6-OHDA lesioned rats / duration of rotation / total number of rotations: i.p.
Summary of the method: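 Rats (290–320 g) with a unilateral 6-OHDA lesion of the left medial forebrain bundle. Lesion confirmed by apomorphine challenges, including 0.05 mg/kg at 21 days post-lesion with contralateral rotations counted for 30 min. Test compound given i.p. at 5 or 10 μmol/kg; controls were vehicle and apomorphine reference. Contralateral (clockwise) rotations counted in harnessed rotometry chambers from dosing, in 30-min bins, over 7–12 h.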

MN9D cells = assay: Neuroprotection against MPP+ toxicity in dopaminergic MN9D cells; type: cell-based, mouse; conditions: 1 h pretreatment, then cotreatment with 100 μM MPP+ for 24 h; MTT
Summary of the method: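 MN9D cells (mouse mesencephalic neuron × N18TG2 hybridoma) grown on poly-L-lysine in high-glucose DMEM with 10% serum and penicillin/streptomycin, 37 °C, 5% CO2. Seeded at 1 × 10^4 cells/well and equilibrated 40 h. Pretreated 1 h with test compound (0.001–20 μM; DMSO stock), then MPP+ added to 100 μM final for 24 h; controls 0.01% DMSO. MTT (0.5 mg/mL final) 3 h; formazan dissolved in DMSO/methanol 1:1; A570 minus A690. Three independent experiments, 4–6 replicates, mean ± SD; one-way ANOVA with Tukey vs MPP+.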

rD2L receptor = rD2L receptor (Rattus norvegicus, UniProt P61169); conditions: read-out: Ki (nM), rD2L [3H]spiroperidol; HEK-293 cells; from previous ref 44; cited from earlier work
Chain of rD2L receptor (P61169 whole entry): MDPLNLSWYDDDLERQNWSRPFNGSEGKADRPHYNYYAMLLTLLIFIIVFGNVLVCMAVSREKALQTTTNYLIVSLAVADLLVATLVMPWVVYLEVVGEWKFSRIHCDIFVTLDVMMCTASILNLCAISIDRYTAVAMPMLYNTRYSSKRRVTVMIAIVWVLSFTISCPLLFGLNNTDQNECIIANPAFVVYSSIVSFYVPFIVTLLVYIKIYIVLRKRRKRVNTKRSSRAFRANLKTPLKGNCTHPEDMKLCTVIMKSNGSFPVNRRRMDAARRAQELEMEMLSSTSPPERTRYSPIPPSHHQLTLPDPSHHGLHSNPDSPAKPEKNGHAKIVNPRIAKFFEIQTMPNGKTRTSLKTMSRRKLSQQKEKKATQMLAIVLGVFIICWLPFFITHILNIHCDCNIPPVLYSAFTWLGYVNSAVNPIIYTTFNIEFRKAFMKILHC

rD3 receptor = rD3 receptor (Rattus norvegicus, UniProt P19020); conditions: read-out: Ki (nM), rD3 [3H]spiroperidol; HEK-293 cells; from previous ref 44; cited from earlier work
Chain of rD3 receptor (P19020 whole entry): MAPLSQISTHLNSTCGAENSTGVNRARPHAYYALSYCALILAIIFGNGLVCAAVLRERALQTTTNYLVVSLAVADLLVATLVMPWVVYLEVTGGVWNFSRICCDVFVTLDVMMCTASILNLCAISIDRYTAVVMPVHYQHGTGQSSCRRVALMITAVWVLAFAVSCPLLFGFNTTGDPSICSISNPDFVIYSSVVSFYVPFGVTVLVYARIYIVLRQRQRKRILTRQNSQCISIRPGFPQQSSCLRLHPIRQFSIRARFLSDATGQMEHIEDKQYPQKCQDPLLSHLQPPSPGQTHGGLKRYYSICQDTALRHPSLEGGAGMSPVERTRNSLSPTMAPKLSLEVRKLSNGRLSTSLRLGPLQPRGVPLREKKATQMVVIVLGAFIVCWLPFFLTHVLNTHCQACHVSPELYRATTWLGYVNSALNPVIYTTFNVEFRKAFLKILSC

hD2 receptor [2] = target: T1, hD2 receptor (Homo sapiens, UniProt P14416); conditions: GTPγS, compared with Emax of DA; cited from earlier work
T1 sequence (P14416 whole entry): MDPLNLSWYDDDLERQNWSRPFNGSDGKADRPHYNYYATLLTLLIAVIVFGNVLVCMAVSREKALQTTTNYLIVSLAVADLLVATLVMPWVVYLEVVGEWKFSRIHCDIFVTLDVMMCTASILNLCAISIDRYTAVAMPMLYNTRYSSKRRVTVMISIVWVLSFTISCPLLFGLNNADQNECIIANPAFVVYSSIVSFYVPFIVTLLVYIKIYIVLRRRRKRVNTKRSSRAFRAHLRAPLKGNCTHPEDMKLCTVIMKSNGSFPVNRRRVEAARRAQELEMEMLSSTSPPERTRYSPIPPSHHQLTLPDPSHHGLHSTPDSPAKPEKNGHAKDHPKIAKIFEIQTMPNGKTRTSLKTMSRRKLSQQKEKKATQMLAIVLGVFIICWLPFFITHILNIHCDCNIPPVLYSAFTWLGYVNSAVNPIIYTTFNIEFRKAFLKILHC

hD3 receptor [3] = target: T2, hD3 receptor (Homo sapiens, UniProt P35462); conditions: GTPγS, compared with Emax of DA; cited from earlier work
T2 sequence (P35462 whole entry): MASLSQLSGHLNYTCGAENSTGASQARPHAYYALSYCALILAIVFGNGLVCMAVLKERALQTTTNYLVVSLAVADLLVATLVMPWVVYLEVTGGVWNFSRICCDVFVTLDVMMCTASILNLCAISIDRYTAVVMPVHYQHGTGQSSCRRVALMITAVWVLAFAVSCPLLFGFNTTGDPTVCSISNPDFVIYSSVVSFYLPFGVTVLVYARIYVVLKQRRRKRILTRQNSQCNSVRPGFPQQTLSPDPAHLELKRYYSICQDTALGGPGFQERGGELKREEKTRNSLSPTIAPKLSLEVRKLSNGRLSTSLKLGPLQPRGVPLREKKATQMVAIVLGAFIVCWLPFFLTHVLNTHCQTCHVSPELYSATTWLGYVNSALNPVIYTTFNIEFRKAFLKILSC

hD2 receptor [4] = target: T1, hD2 receptor; assay: Stimulation of [35S]GTPγS binding to hD2 receptors expressed in CHO cells; type: biochemical; conditions: compared with Emax of DA
hD3 receptor [5] = target: T2, hD3 receptor; assay: Stimulation of [35S]GTPγS binding to hD3 receptors expressed in CHO cells; type: biochemical; conditions: for agonist type at D3 receptor: GTPγS, compared with Emax of DA

CCCN(CCN1CCN(c2ccc(-c3cccc(O)c3)cc2)CC1)[C@H]1CCc2c(O)cccc2C1 [(−)-11, (S)-6-((2-(4-(3′-Hydroxybiphenyl-4-yl)piperazin-1-yl)ethyl)-(propyl)amino)-5,6,7,8-tetrahydronaphthalen-1-ol]
DPPH radical scavenging (antioxidant) activity [1]: less antioxidant activity in this assay than (−)-9b

CCCN(CCN1CCN(c2ccc(-c3ccccc3)cc2)CC1)[C@H]1CCc2nc(N)sc2C1 [Compound 1a, (−)-N6-(2-(4-(Biphenyl-4-yl)piperazin-1-yl)-ethyl)-N6-propyl-4,5,6,7-tetrahydrobenzo[d]thiazole-2,6-diamine]
reversal of akinesia (locomotor activity) in reserpine-treated rats (reserpine-treated rats; 5 μmol/kg): failed to produce any significant effect in reversing akinesia
reversal of akinesia in reserpine-treated rats (reserpine-treated rats; dissolved in 10% beta-hydroxy cyclodextrin solution, 5 μmol/kg i.p.): more effective
rotational activity in 6-OHDA lesioned rats (6-OHDA lesioned rats): failed to show any in vivo activity
protection of MN9D cells from MPP+ induced toxicity (MN9D cells): able to protect the MN9D cells in a dose-dependent manner
Ki (rD2L receptor): 186 ± 34 nM
Ki (rD3 receptor): 2.1 ± 0.34 nM
agonist type at D2 receptor (hD2 receptor [2]): full agonist
agonist type at D3 receptor (hD3 receptor [3]): full agonist

CCCN(CCN1CCN(c2ccc(-c3cccc(OC)c3)cc2)CC1)[C@H]1CCc2nc(N)sc2C1 [Compound (−)-8b, (S)-N6-(2-(4-(3′-Methoxybiphenyl-4-yl)piperazin-1-yl)ethyl)-N6-propyl-4,5,6,7-tetrahydrobenzo[d]thiazole-2,6-diamine]
agonist type at D2 receptor (hD2 receptor [4]): full agonist
less potent at D3 receptor in comparison to 1a (hD3 receptor [5]; GTPγS EC50): 2 fold
agonist type at D3 receptor (hD3 receptor [5]): partial agonist
reversal of akinesia (locomotor activity) in reserpine-treated rats (reserpine-treated rats; 5 μmol/kg): highly efficacious in reversing akinesia
duration of rotation (6-OHDA lesioned rats; 5 μmol/kg): more than 7 h
total number of rotations (6-OHDA lesioned rats; 5 μmol/kg): 3333 rotations
duration of rotation (6-OHDA lesioned rats; 10 μmol/kg): more than 10 h
total number of rotations (6-OHDA lesioned rats; 10 μmol/kg): 5866 rotations
rotational activity in 6-OHDA lesioned rats (6-OHDA lesioned rats): produced potent rotational activity in a dose-dependent manner
protection of MN9D cells from MPP+ induced toxicity (MN9D cells): did not show any neuroprotection

CCCN(CCN1CCN(c2ccc(-c3cccc(O)c3)cc2)CC1)[C@H]1CCc2nc(N)sc2C1 [Compound (−)-9b, (S)-4′-(4-(2-((2-Amino-4,5,6,7-tetrahydrobenzo[d]thiazol-6-yl)(propyl)amino)ethyl)piperazin-1-yl)biphenyl-3-ol]
agonist type at D2 receptor (hD2 receptor [4]): full agonist
increase in D3 functional potency in comparison to 1a (hD3 receptor [5]; GTPγS EC50): 15 fold
increase in functional selectivity (D2/D3) in comparison to 1a (hD3 receptor [5]; GTPγS EC50 ratio): 7 fold
agonist type at D3 receptor (hD3 receptor [5]): full agonist
reversal of akinesia (locomotor activity) in reserpine-treated rats (reserpine-treated rats; 5 μmol/kg): highly efficacious in reversing akinesia
duration of rotation (6-OHDA lesioned rats; 5 μmol/kg): more than 7 h
total number of rotations (6-OHDA lesioned rats; 5 μmol/kg): 1839 rotations
duration of rotation (6-OHDA lesioned rats; 10 μmol/kg): more than 10 h
total number of rotations (6-OHDA lesioned rats; 10 μmol/kg): 2653 rotations
rotational activity in 6-OHDA lesioned rats (6-OHDA lesioned rats): produced potent rotational activity in a dose-dependent manner
protection of MN9D cells from MPP+ induced toxicity (MN9D cells): able to protect the MN9D cells in a dose-dependent manner

CN1CCc2cccc3c2[C@H]1Cc1ccc(O)c(O)c1-3 [apomorphine, reference compound]
average contralateral rotation (6-OHDA lesioned rats; apomorphine 0.05 mg/kg, 21 days postlesion, recorded for 30 min): > 250

O=C1O[C@H]([C@@H](O)CO)C(O)=C1O [ascorbic acid]
DPPH radical scavenging (antioxidant) activity [1]: inhibited DPPH radical activity dose dependently

CCCN(CCC)CCc1cccc2c1CC(=O)N2 [ropinirole, Ropinirole, reference compound]
DPPH radical scavenging (antioxidant) activity [1]: poor activity
duration of action in reserpine-treated rats (reserpine-treated rats; 5 μmol/kg, s.c., compared to the test compounds): much shorter duration of action
duration of action in 6-OHDA lesioned rats (6-OHDA lesioned rats; 10 μmol/kg): much shorter duration of action
